This is an account of results in ChEMBL document CHEMBL1124436, “Benzofurans as mechanism-based inhibitors of dopamine beta-hydroxylase” (J Med Chem, 1989).

The target of experiment [1] is T1, Dopamine beta-hydroxylase (Bos taurus, UniProt P15101).
T1 sequence (P15101 whole entry): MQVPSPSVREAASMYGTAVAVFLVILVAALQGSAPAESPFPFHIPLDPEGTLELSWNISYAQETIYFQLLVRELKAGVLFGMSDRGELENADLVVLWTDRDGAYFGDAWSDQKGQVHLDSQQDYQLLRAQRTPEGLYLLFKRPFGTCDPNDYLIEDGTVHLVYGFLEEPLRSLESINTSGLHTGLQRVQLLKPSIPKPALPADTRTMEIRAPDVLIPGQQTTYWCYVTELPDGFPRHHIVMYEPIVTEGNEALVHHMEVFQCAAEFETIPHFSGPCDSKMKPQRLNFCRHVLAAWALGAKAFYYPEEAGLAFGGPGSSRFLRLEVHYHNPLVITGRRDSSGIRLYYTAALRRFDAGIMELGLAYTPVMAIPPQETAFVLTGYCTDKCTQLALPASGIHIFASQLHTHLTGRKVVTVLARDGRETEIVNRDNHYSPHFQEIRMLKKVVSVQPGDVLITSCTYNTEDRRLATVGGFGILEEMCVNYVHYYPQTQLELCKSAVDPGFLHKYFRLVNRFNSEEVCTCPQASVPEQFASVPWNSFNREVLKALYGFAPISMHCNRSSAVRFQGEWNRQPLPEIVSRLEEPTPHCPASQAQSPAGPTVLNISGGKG
The experiment can be described thus: Compound was evaluated for the ability to bind to dopamine beta-hydroxylase of bovine. A digest of the protocol:
(§1)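 Purified bovine DβH (20-40 μg) was preincubated at 25 °C with varied inhibitor in 100 mM Mes/100 mM NaOAc, pH 5.0, with 0-3% DMF, 0.5 mg/mL catalase and 12 mM ascorbate. Timed aliquots went into assay mix at 37 °C, pH 5.5, with 30 mM tyramine and 12 mM ascorbate, and O2 uptake was read. Apparent kinact came from ln(activity) versus time; 1/kinact versus 1/[I] replots gave kinact and Ki.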

Experiment [2] concerns the target T2, Dopamine beta-hydroxylase (Bos taurus) (UniProt P15101).
T2 sequence (whole entry): T1 sequence (P15101 whole entry)
Kind of experiment: Inactivation constant of compound was determined by using bovine dopamine beta-hydroxylase. A digest of the protocol: as §1

Experiment [3] is described as follows: (§2) Partition ratio was determined by quantitating amount of compound consumed after complete inactivation of a known amount of dopamine beta-hydroxylase. A digest of the protocol: (§3)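 Bovine DβH (15-20 μg) was fully inactivated at 25 °C with inhibitor in 125 mM Mes/125 mM NaOAc, pH 5.5, with 0.5 mg/mL catalase and 12 mM ascorbate. Inhibitor consumed was quantified by C18 HPLC (water-acetonitrile) with UV detection at each inhibitor's maximum. Controls without enzyme were run. Partition ratio is turnover/inactivation.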

Experiment [4] can be described thus: Ratio of inactivation constant (Kinact) and inhibitory constant (Ki). A digest of the protocol:
as §1

The target in experiment [5] is T2, Dopamine beta-hydroxylase (Bos taurus). The description is as §2. A digest of the protocol:
as §3

Some results are limits rather than exact numbers.

One may read the Ki as the equilibrium dissociation constant of an inhibitor or competing ligand from its target. As for `Oc1cccc2ccoc12`, the affinity in experiment [1] corresponds to a Ki of 3200 µM. Also, the K inact in experiment [2] worked out at 0.25 min⁻¹. Also, in experiment [3], the Partition ratio stood at 35.

`C#CC(CN)c1ccc(O)cc1` (stereo not given): in experiment [4], the Ratio was found to be 3230.

`Oc1ccc2ccoc2c1`: the Ratio in experiment [4] came to 5750. Also, the Ki in experiment [1] was determined as 40 µM. Besides, the K inact in experiment [2] was determined as 0.23 min⁻¹. In addition, the Partition ratio in experiment [3] was determined as 27.

Turning to `C=C(CN)c1ccc(O)cc1`, in experiment [4], the Ratio came out at 1560.

On to `C/C=C/c1ccc(O)cc1`, for which the Ki in experiment [1] is more than 20000 µM. For the same compound, the Partition ratio in experiment [5] is 680.

In the case of `C=Cc1ccc(O)cc1` [4-VINYLPHENOL], the Ki in experiment [1] is 700 µM. In experiment [2], the K inact stood at 0.025 min⁻¹. Further, in experiment [3], the Partition ratio was determined as 730.

For `NCC=C1SCCS1`, the Ratio in experiment [4] amounted to 30000. In experiment [1], this compound registered a Ki of 5 µM. Also, the K inact in experiment [2] amounted to 0.15 min⁻¹.

In the case of `Oc1ccc2occc2c1`, the Ki in experiment [1] was 1900 µM. Moreover, in experiment [2], the K inact came out at 0.23 min⁻¹. Moreover, in experiment [3], the Partition ratio is 8.
